Test results as given in article PMC2782628 (Journal of medicinal chemistry, 2009).
Each block holds one compound with its values, some of them ahead of it.

Key:
recombinant human eNOS = recombinant human eNOS (Homo sapiens, UniProt P29474); assay: NOS enzyme assay; type: biochemical; conditions: iNOS vs eNOS
Outline: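 The eNOS buffer also had 20 µg/mL calmodulin and 1 mM CaCl2. [3H]arginine started the reaction, 30 min at room temperature. SPA arginine-binding beads stopped it; counted after 2 h. Mean ± S.D., N≥3.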

recombinant human iNOS = recombinant human iNOS (Homo sapiens, UniProt P35228); assay: NOS enzyme assay; type: biochemical; conditions: for activity in the iNOS assay: structure-activity discussion
Outline: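 Recombinant iNOS in 50 mM Tris pH 7.4 with 1.0 mM NADPH, 3.8 µM each of FMN, FAD and tetrahydro-L-biopterin, 2.0 mM DTT and 2.0 µM L-arginine. Test compound was diluted in methanol or water. [3H]arginine (0.1 µCi) started the reaction, run 30 min at room temperature. Stopped with yttrium-silicate arginine-binding SPA beads in NaOH; beads settled 2 h, then counted. IC50 from inhibition curves, mean ± S.D., N≥3.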

iNOS = iNOS (Mus musculus, UniProt P29477); assay: Blocking study of [18F]9 uptake in LPS-treated mice; type: in vivo, C57BL/6N mice
[1] = In vivo biodistribution time-course study in control vs. LPS-treated mice; design: species or system C57BL/6 mice; conditions: for Biodistribution Blood / Biodistribution Bone / Biodistribution Brain / Biodistribution Heart / Biodistribution Kidney / Biodistribution Liver / Biodistribution Lung / Biodistribution Muscle: mean ± SD, n = 4
Outline: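 Mature male C57BL/6N mice (6-8 weeks), either given E. coli O127:B8 LPS in PBS (10 mg/kg i.v.) 6 h before tracer or left untreated. HPLC-purified [18F]-labelled test compound (~50 μCi in 10% ethanol/saline) injected i.v. via tail vein. Sacrificed at 5 min, 30 min, 1 h and 2 h. Blood, tissues and organs weighed and gamma-counted against diluted injectate standards, giving %ID/g (mean ± SD).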

Sequence of recombinant human iNOS (P35228 whole entry): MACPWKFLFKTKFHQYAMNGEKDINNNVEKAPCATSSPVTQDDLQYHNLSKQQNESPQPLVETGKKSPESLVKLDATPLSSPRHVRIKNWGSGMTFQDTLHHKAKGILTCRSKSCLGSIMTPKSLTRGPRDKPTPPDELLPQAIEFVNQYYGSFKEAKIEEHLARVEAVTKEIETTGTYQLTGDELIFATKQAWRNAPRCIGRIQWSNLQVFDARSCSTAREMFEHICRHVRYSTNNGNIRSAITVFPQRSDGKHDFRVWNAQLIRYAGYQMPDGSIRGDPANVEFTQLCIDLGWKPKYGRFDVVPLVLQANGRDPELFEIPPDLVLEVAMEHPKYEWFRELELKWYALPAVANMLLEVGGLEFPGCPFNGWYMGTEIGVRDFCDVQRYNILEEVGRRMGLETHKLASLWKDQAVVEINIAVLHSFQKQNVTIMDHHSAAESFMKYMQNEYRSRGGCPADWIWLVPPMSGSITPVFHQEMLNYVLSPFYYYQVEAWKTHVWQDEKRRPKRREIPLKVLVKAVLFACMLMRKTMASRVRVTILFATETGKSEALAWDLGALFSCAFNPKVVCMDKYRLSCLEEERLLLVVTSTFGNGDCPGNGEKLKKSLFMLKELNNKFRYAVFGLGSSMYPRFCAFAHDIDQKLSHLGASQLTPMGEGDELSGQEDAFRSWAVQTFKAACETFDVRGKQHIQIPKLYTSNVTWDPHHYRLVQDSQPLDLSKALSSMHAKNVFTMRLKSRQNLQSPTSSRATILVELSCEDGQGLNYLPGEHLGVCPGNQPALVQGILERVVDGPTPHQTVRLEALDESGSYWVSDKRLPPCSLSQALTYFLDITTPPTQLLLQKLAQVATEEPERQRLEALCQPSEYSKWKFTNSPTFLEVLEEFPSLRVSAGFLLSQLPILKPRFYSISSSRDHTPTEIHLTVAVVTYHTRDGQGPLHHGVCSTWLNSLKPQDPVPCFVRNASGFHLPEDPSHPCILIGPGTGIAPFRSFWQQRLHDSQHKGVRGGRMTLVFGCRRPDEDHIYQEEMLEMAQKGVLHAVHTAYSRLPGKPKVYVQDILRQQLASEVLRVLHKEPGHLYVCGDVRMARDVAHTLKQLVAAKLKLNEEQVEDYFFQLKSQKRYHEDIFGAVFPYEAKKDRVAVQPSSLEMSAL

Compound: Cc1cc(N)nc(CCCF)c1 [Compound 18, 6-(3-Fluoropropyl)-4-methylpyridin-2-amine]
- selectivity against eNOS (recombinant human eNOS): approximately 30 fold

Compound: Nc1ccccn1 [Compound 2-AP, 2-aminopyridine, reference compound]
- IC50 (recombinant human iNOS): 108 nM

Compound: CC(=N)NCc1cccc(CN)c1 [Compound 1400W, N-(3-(aminomethyl)benzyl)acetamidine]
- tracer ([18F]9) uptake in the lungs and blood of the LPS-treated mice blocked (iNOS; mouse, in vivo): 32%

Compound: Cc1cc(N)nc(CC(C)[18F])c1 (centres unmarked) [[^18F]9, [^18F]6-(2-Fluoropropyl)-4-methylpyridin-2-amine]
- Biodistribution Blood ([1]; 5 min, Control mice): 2.37±0.18 %ID/g
- Biodistribution Blood ([1]; 5 min, LPS-treated mice): 3.69±0.38 %ID/g
- Biodistribution Blood ([1]; 30 min, Control mice): 1.22±0.16 %ID/g
- Biodistribution Blood ([1]; 30 min, LPS-treated mice): 2.09±0.35 %ID/g
- Biodistribution Blood ([1]; 1 h, Control mice): 0.31±0.04 %ID/g
- Biodistribution Blood ([1]; 1 h, LPS-treated mice): 0.86±0.09 %ID/g
- Biodistribution Blood ([1]; 2 h, Control mice): 0.27±0.22 %ID/g
- Biodistribution Blood ([1]; 2 h, LPS-treated mice): 0.23±0.05 %ID/g
- Biodistribution Bone ([1]; 5 min, Control mice): 1.52±0.36 %ID/g
- Biodistribution Bone ([1]; 5 min, LPS-treated mice): 1.59±0.15 %ID/g
- Biodistribution Bone ([1]; 30 min, Control mice): 2.26±0.55 %ID/g
- Biodistribution Bone ([1]; 30 min, LPS-treated mice): 3.70±1.20 %ID/g
- Biodistribution Bone ([1]; 1 h, Control mice): 2.57±0.64 %ID/g
- Biodistribution Bone ([1]; 1 h, LPS-treated mice): 4.30±0.90 %ID/g
- Biodistribution Bone ([1]; 2 h, Control mice): 5.59±4.20 %ID/g
- Biodistribution Bone ([1]; 2 h, LPS-treated mice): 3.77±1.41 %ID/g
- Biodistribution Brain ([1]; 5 min, Control mice): 1.60±0.17 %ID/g
- Biodistribution Brain ([1]; 5 min, LPS-treated mice): 1.81±0.09 %ID/g
- Biodistribution Brain ([1]; 30 min, Control mice): 0.28±0.02 %ID/g
- Biodistribution Brain ([1]; 30 min, LPS-treated mice): 0.52±0.15 %ID/g
- Biodistribution Brain ([1]; 1 h, Control mice): 0.11±0.02 %ID/g
- Biodistribution Brain ([1]; 1 h, LPS-treated mice): 0.19±0.03 %ID/g
- Biodistribution Brain ([1]; 2 h, Control mice): 0.07±0.03 %ID/g
- Biodistribution Brain ([1]; 2 h, LPS-treated mice): 0.07±0.03 %ID/g
- Biodistribution Heart ([1]; 5 min, Control mice): 1.50±0.12 %ID/g
- Biodistribution Heart ([1]; 5 min, LPS-treated mice): 2.03±0.06 %ID/g
- Biodistribution Heart ([1]; 30 min, Control mice): 0.60±0.05 %ID/g
- Biodistribution Heart ([1]; 30 min, LPS-treated mice): 1.02±0.16 %ID/g
- Biodistribution Heart ([1]; 1 h, Control mice): 0.19±0.02 %ID/g
- Biodistribution Heart ([1]; 1 h, LPS-treated mice): 0.41±0.10 %ID/g
- Biodistribution Heart ([1]; 2 h, Control mice): 0.08±0.02 %ID/g
- Biodistribution Heart ([1]; 2 h, LPS-treated mice): 0.12±0.04 %ID/g
- Biodistribution Kidney ([1]; 5 min, Control mice): 20.6±2.4 %ID/g
- Biodistribution Kidney ([1]; 5 min, LPS-treated mice): 26.7±4.1 %ID/g
- Biodistribution Kidney ([1]; 30 min, Control mice): 7.30±0.66 %ID/g
- Biodistribution Kidney ([1]; 30 min, LPS-treated mice): 10.9±2.8 %ID/g
- Biodistribution Kidney ([1]; 1 h, Control mice): 2.20±0.25 %ID/g
- Biodistribution Kidney ([1]; 1 h, LPS-treated mice): 3.95±0.53 %ID/g
- Biodistribution Kidney ([1]; 2 h, Control mice): 0.80±0.27 %ID/g
- Biodistribution Kidney ([1]; 2 h, LPS-treated mice): 0.91±0.63 %ID/g
- Biodistribution Liver ([1]; 5 min, Control mice): 33.2±3.3 %ID/g
- Biodistribution Liver ([1]; 5 min, LPS-treated mice): 24.6±3.1 %ID/g
- Biodistribution Liver ([1]; 30 min, Control mice): 10.7±0.3 %ID/g
- Biodistribution Liver ([1]; 30 min, LPS-treated mice): 7.06±0.28 %ID/g
- Biodistribution Liver ([1]; 1 h, Control mice): 2.59±0.49 %ID/g
- Biodistribution Liver ([1]; 1 h, LPS-treated mice): 2.63±0.52 %ID/g
- Biodistribution Liver ([1]; 2 h, Control mice): 0.74±0.23 %ID/g
- Biodistribution Liver ([1]; 2 h, LPS-treated mice): 0.42±0.15 %ID/g
- Biodistribution Lung ([1]; 5 min, Control mice): 3.33±0.28 %ID/g
- Biodistribution Lung ([1]; 5 min, LPS-treated mice): 4.32±0.32 %ID/g
- Biodistribution Lung ([1]; 30 min, Control mice): 1.14±0.13 %ID/g
- Biodistribution Lung ([1]; 30 min, LPS-treated mice): 1.84±0.27 %ID/g
- Biodistribution Lung ([1]; 1 h, Control mice): 0.31±0.06 %ID/g
- Biodistribution Lung ([1]; 1 h, LPS-treated mice): 0.73±0.17 %ID/g
- Biodistribution Lung ([1]; 2 h, Control mice): 0.15±0.03 %ID/g
- Biodistribution Lung ([1]; 2 h, LPS-treated mice): 0.18±0.09 %ID/g
- Biodistribution Muscle ([1]; 5 min, Control mice): 1.25±0.06 %ID/g
- Biodistribution Muscle ([1]; 5 min, LPS-treated mice): 1.64±0.09 %ID/g
- Biodistribution Muscle ([1]; 30 min, Control mice): 0.71±0.31 %ID/g
- Biodistribution Muscle ([1]; 30 min, LPS-treated mice): 1.06±0.40 %ID/g
- Biodistribution Muscle ([1]; 1 h, Control mice): 0.27±0.18 %ID/g
- Biodistribution Muscle ([1]; 1 h, LPS-treated mice): 0.78±0.47 %ID/g
- Biodistribution Muscle ([1]; 2 h, Control mice): 0.34±0.27 %ID/g
- Biodistribution Muscle ([1]; 2 h, LPS-treated mice): 0.23±0.13 %ID/g
- increase in injected dose/gram (ID/g) in the lungs, LPS-treated vs control mice ([1]; 5 min): 30%
- increase in injected dose/gram (ID/g) in the lungs, LPS-treated vs control mice ([1]; 30 min): 60%

Compound: Cc1ccnc(N)c1 [Compound 1, 2-amino-4-methylpyridine]
- blocking of the increased [18F]9 uptake in the LPS-treated mice (iNOS; blocking agent 10 mg/kg, i.v., data not shown): failed to block

Next, values leading:

- activity in the iNOS assay (recombinant human iNOS): inactive
Compound: Cc1cc(N)nc(CC(C)OCCF)c1 (centres unmarked) [Compound 15, 6-(2-(2-Fluoroethoxy)propyl)-4-methylpyridin-2-amine]

- activity in the iNOS assay (recombinant human iNOS): inactive
Compound: COCCC(C)Cc1cc(C)cc(N)n1 (centres unmarked) [Compound 27, 6-(4-methoxy-2-methylbutyl)-4-methylpyridin-2-amine]

- activity in the iNOS assay (recombinant human iNOS): inactive
Compound: COC(C)Cc1cc(C)cc(N)n1 (centres unmarked) [Compound 13, 6-(2-Methoxypropyl)-4-methylpyridin-2-amine]

- activity in the iNOS assay (recombinant human iNOS): inactive
Compound: CSCCC(C)Cc1cc(C)cc(N)n1 (centres unmarked) [Compound 33, 4-Methyl-6-(2-methyl-4-(methylthio)butyl)pyridin-2-amine]
